What was measured:
DfrB1 [1] = target: T1, DfrB1 (Escherichia coli, UniProt P00383); assay: DfrB1 inhibition, spectrophotometric kinetic assay; type: biochemical; settings: for Hill coefficient: DfrB1 inhibition, Hill plot; for fold change of DfrB1 Ki relative to 1: greater Ki / weaker than 1; for IC50: DfrB1 IC50, pH 7; for inhibition of DfrB1 (in words): at the highest concentration that could be assayed
T1 sequence (P00383 1-78): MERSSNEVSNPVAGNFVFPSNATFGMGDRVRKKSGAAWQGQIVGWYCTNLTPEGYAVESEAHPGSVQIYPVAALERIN

DfrB4 = target: T2, DfrB4 (Escherichia coli, UniProt Q8VNN1); assay: DfrB4 inhibition, kinetic assay; type: biochemical
T2 sequence (Q8VNN1 1-78): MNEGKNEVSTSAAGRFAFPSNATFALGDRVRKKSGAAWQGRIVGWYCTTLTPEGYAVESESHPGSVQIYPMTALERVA

hDfr = target: T3, hDfr (Homo sapiens, UniProt P00374); assay: human Dfr inhibition, kinetic assay; type: biochemical; settings: for inhibition of hDfr (in words): selectivity
T3 sequence (P00374 1-187): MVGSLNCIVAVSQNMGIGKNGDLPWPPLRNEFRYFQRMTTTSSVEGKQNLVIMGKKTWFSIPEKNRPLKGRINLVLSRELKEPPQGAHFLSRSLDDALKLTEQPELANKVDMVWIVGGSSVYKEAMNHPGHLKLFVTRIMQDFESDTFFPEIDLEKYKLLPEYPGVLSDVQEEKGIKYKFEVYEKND
In short: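 His6-tagged human Dfr, purified by nickel affinity (stepwise imidazole in 0.1 M potassium phosphate, pH 8.0), then gel filtration in 0.1 M potassium phosphate, pH 7.5. Protein quantified by Bio-Rad assay. Kinetic assay at pH 7. Test compound tested up to the highest concentration that absorbance and precipitation allowed. IC50 determined per earlier method, with Ki calculated from IC50.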

apo-DfrB1 = settings: read-out: Kd1; binding on the apo-DfrB1; cited from earlier work
DfrB1 [2] = target: T1, DfrB1; settings: DfrB1 substrate KM; cited from earlier work
E. coli expressing DfrB4 = settings: highest TMP concentration dissolved in the medium, 600 μg/mL; cited from earlier work
[3] = Solubility limit in assay medium; type: physicochemical; settings: 10% DMSO, aqueous with cosolvent or surfactant or cyclodextrin

SMILES	Ki (DfrB1 [1])	Ki (DfrB4)	IC50 (DfrB1 [1])	IC50 (hDfr)	also measured
O=C(O)c1ccc2[nH]c(-c3ccc(OCc4ccccc4COc4ccc(-c5nc6cc(C(=O)O)ccc6[nH]5)cc4)cc3)nc2c1 [Compound 33]	7.4 ± 2.7 µM	11 ± 1.3 µM			Hill coefficient (DfrB1 [1]): 1.1 ± 0.1; fold change of DfrB1 Ki relative to 1 (DfrB1 [1]): 2 fold; mode of inhibition (Dixon plot) (DfrB1 [1]; varying NADPH, saturating DHF, with respect to NADPH binding): competitive; inhibition of hDfr (in words) (hDfr): no inhibition
O=C(O)c1ccc2cc(-c3ccc(OCCCCCCCCOc4ccc(-c5ccc6cc(C(=O)O)ccc6c5)cc4)cc3)ccc2c1 [Compound 18]			> 200 µM		inhibition of DfrB1 (in words) (DfrB1 [1]): abolished inhibition
Nc1nc(=O)c2c([nH]1)NCC(CNc1ccc(C(=O)N[C@@H](CCC(=O)O)C(=O)O)cc1)=N2 [DHF, dihydrofolate]					Kd (apo-DfrB1): 120 µM
NC(=O)C1=CN([C@@H]2O[C@H](COP(=O)(O)OP(=O)(O)OC[C@H]3O[C@@H](n4cnc5c(N)ncnc54)[C@H](OP(=O)(O)O)[C@@H]3O)[C@@H](O)[C@H]2O)C=CC1 [NADPH]					Km (DfrB1 [2]): 1.6 ± 0.02 µM; Km (DfrB4; DfrB4 substrate KM): 2.8 ± 0.6 µM; Kd (apo-DfrB1): 2.5 µM
O=C(O)c1ccc2nc(-c3ccc(OCCC(O)COc4ccc(-c5nc6ccc(C(=O)O)cc6[nH]5)cc4Br)c(Br)c3)[nH]c2c1 (stereo not shown) [Compound 20b]	2.6 ± 0.7 µM	3.7 ± 0.7 µM	80 ± 20 µM	> 400 µM	
O=C(O)c1ccc2[nH]c(-c3ccc(OCCC(O)COc4ccc(-c5nc6cc(C(=O)O)ccc6[nH]5)cc4)cc3)nc2c1 (stereo not shown) [Compound 3]	3.5 ± 1.7 µM	3.9 ± 0.9 µM	110 ± 10 µM	> 500 µM	inhibition of hDfr (in words) (hDfr): no inhibition
O=C(O)c1ccc2nc(-c3ccc(OCCCOc4ccc(-c5nc6ccc(C(=O)O)cc6[nH]5)cc4Br)c(Br)c3)[nH]c2c1 [Compound 21]	1.7 ± 0.6 µM		60 ± 20 µM	> 400 µM	
O=C(O)Cc1ccc(OCCCCCCOc2ccc(CC(=O)O)cc2)cc1 [Compound 16]			> 500 µM		inhibition of DfrB1 (in words) (DfrB1 [1]): No inhibition was observed
O=C(O)CCc1ccc(OCCCCOc2ccc(CCC(=O)O)cc2)cc1 [Compound 17]			> 200 µM		inhibition of DfrB1 (in words) (DfrB1 [1]): No inhibition was observed
O=C(O)c1ccc(OCCCCCCOc2ccc(C(=O)O)cc2)cc1 [Compound 12]			> 500 µM		
COc1cc(Cc2cnc(N)nc2N)cc(OC)c1OC [TMP, Trimethoprim, reference compound]	600 µM	550 µM			TMP resistance conferred by DfrB4 expression (E. coli expressing DfrB4): complete resistance
O=C(O)c1ccc2[nH]c(-c3ccc(OC/C=C/COc4ccc(-c5nc6cc(C(=O)O)ccc6[nH]5)cc4)cc3)nc2c1 [Compound 10]	2.8 ± 0.8 µM		90 ± 20 µM	> 400 µM	inhibition of hDfr (in words) (hDfr): did not inhibit
O=C(O)c1ccc2[nH]c(-c3ccc(OCc4ccc(COc5ccc(-c6nc7cc(C(=O)O)ccc7[nH]6)cc5)cc4)cc3)nc2c1 [Compound 11]	6.1 µM			> 100 µM	solubility [3]: ≤ 100 µM; inhibition of hDfr (in words) (hDfr): did not inhibit
O=C(O)c1ccc(OCCCCCCCCCCCCOc2ccc(C(=O)O)cc2)cc1 [Compound 15]			> 250 µM		
O=C(O)c1ccc2nc(-c3ccc(OCC(COc4ccc(-c5nc6ccc(C(=O)O)cc6[nH]5)cc4)(COc4ccc(-c5nc6ccc(C(=O)O)cc6[nH]5)cc4)COc4ccc(-c5nc6ccc(C(=O)O)cc6[nH]5)cc4)cc3)[nH]c2c1 [Compound 31]	1.1 ± 0.3 µM	1.9 ± 0.5 µM			fold lower DfrB1 Ki than the best inhibitors (DfrB1 [1]): 2- to 12 fold; Hill coefficient (DfrB1 [1]): 1.1 ± 0.4
O=C(O)c1ccc2[nH]c(-c3cccc(OCC(O)COc4cccc(-c5nc6cc(C(=O)O)ccc6[nH]5)c4)c3)nc2c1 [Compound 19]	12 ± 3 µM		400 ± 100 µM	> 500 µM	fold change of DfrB1 Ki relative to 1 (DfrB1 [1]): 3 fold

Reference: article PMC6648814 (ACS Omega, 2019)
